One block for each compound: values may come before it. Active and inactive are the calls of the source. No cut-off for these calls is given here.
Key:
HCC827 = test: Antitumor activity against human HCC827 cells xenografted in BALB/c mouse assessed as tumor growth inhibition at 5 mg/kg po, qd for 12 days; assay type: functional, organism-based
In short: (§1)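 Athymic mice received 2 × 10⁶ tumour cells subcutaneously in the right flank. At 100–300 mm³ they were randomised to control and treatment groups (n = 6); controls received vehicle alone. Tumour volume = length × width²/2 and RTV = Vt/V0.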

Mus musculus [1] = test: Toxicity in human HCC827 cells xenografted BALB/c mouse assessed as induction of eye disease at 5 mg/kg po, qd for 12 days; assay type: organism-based; settings: in vivo, 288 h
In short: (§2)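 Athymic mice bearing subcutaneous right-flank xenografts (2 × 10⁶ cells, dosed at 100–300 mm³; n = 6 per group; vehicle controls). Health was observed daily and body weight measured on indicated days. Body weight change (%) = (Wt/W0 − 1) × 100 against predosing weight, given as group mean ± SEM.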

[2] = target: Epidermal growth factor receptor (Homo sapiens, UniProt P00533); test: Inhibition of EGFR (unknown origin) by ELISA method
Sequence of Epidermal growth factor receptor (P00533 whole entry): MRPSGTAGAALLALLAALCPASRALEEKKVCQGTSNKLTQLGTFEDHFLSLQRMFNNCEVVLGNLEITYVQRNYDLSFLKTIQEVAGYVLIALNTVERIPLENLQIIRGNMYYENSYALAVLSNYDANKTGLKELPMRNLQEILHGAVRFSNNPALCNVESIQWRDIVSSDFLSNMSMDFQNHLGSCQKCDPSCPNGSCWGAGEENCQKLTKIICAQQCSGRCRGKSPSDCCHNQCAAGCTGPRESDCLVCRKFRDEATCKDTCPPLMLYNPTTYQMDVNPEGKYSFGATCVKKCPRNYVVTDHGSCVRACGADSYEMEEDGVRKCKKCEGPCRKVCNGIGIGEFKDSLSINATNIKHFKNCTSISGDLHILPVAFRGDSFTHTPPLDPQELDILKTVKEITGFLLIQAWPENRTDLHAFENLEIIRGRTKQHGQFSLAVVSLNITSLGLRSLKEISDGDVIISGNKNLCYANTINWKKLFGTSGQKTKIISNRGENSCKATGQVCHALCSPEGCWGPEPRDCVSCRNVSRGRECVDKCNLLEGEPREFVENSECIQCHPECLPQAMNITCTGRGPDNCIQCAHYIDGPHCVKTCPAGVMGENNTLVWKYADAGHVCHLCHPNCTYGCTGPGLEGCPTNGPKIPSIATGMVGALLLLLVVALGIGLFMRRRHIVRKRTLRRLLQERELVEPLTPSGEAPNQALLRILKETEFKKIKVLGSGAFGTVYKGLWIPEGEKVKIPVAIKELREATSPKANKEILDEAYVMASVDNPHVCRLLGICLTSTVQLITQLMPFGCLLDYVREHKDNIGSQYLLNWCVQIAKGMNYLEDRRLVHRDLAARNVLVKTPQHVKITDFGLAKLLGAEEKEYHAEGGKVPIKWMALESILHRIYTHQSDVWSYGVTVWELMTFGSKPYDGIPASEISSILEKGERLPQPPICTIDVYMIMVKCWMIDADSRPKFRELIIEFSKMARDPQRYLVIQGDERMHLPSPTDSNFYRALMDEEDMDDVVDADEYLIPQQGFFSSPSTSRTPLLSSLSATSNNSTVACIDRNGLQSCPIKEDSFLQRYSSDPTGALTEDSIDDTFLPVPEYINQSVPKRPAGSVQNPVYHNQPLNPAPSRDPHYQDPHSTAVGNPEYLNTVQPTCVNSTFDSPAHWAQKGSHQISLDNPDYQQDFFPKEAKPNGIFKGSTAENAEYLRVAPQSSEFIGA

Mus musculus [3] = test: Toxicity in human HCC827 cells xenografted BALB/c mouse assessed as induction of exfoliative skin disorders at 5 mg/kg po, qd for 12 days; assay type: organism-based; settings: in vivo, 288 h; in short: as §2
[4] = Bioavailability in Sprague-Dawley rat at 1 mg/kg, iv incubated for 24 hrs by LC/MS/MS method; assay type: ADME, organism-based; settings: in vivo
In short: (§3)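 Male Sprague-Dawley rats (n = 3) dosed once at 1 mg/kg iv via tail vein, or once at 5 mg/kg by oral gavage, using the same formulation. Serial blood samples were taken over 24 h. Plasma levels were measured by LC/MS/MS (C18 column, 10 mM ammonium formate-0.1% formic acid water/methanol 10/90, ESI positive). Parameters were derived by noncompartmental analysis.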

[5] = Elimination half-life in Sprague-Dawley rat at 1 mg/kg, iv incubated for 24 hrs by LC/MS/MS method; assay type: ADME, organism-based; settings: in vivo, read-out: beta t1/2 (converted); in short: as §3
NCI-H1975 [6] = test: Antitumor activity against human NCI-H1975 cells xenografted in BALB/c mouse assessed as tumor growth inhibition at 20 mg/kg po, qd for 21 days relative to control; assay type: functional; in short: as §1
NCI-H1975 [7] = test: Antiproliferative activity against human NCI-H1975 cells assessed as growth inhibition; assay type: functional
In short: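 NCI-H1975 cells were grown in RPMI with 1 mM sodium pyruvate, 10% FBS and 1% penicillin-streptomycin, under humidified 5% CO₂ at 37 °C. Growth inhibition was read as GI₅₀.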

Mus musculus [8] = test: Toxicity in human A431 cells xenografted BALB/c mouse assessed as induction of exfoliative skin disorders at 5 and 10 mg/kg po, qd for 18 days; assay type: organism-based, A-431; settings: in vivo, 432 h; in short: as §2
Mus musculus [9] = test: Toxicity in NCI-H1975 xenografted BALB/c mouse assessed as body weight change at 20 mg/kg po, qd for 21 days; assay type: organism-based; settings: in vivo, 504 h; in short: as §2
[10] = AUC (0 to infinity) in Sprague-Dawley rat at 1 mg/kg, iv by LC/MS/MS method; assay type: ADME, organism-based; design: dose 1 mg/kg, time infinity, route intravenous; settings: in vivo; in short: as §3
Mus musculus [11] = test: Toxicity in human HCC827 cells xenografted BALB/c mouse assessed as body weight loss at 5 mg/kg po, qd for 12 days; assay type: organism-based; settings: in vivo, 288 h; in short: as §2
[12] = Clearance in Sprague-Dawley rat at 1 mg/kg, iv incubated for 24 hrs by LC/MS/MS method; assay type: ADME, organism-based; settings: in vivo; in short: as §3
Mus musculus [13] = test: Toxicity in human A431 cells xenografted BALB/c mouse assessed as induction of eye diseases at 5 and 10 mg/kg po, qd for 18 days; assay type: organism-based, A-431; settings: in vivo, 432 h; in short: as §2
A-431 [14] = test: Antitumor activity against human A431 cells xenografted in BALB/c mouse assessed as tumor growth inhibition at 5 mg/kg po, qd for 18 days; assay type: functional, organism-based; in short: as §1
A-431 [15] = test: Antitumor activity against human A431 cells xenografted in BALB/c mouse assessed as tumor growth inhibition at 10 mg/kg po, qd for 18 days; assay type: functional, organism-based; in short: as §1
[16] = Mean residence time in Sprague-Dawley rat at 1 mg/kg, iv incubated for 24 hrs by LC/MS/MS method; assay type: ADME, organism-based; settings: in vivo; in short: as §3
[17] = Apparent volume of distribution in Sprague-Dawley rat at 1 mg/kg, iv incubated for 24 hrs by LC/MS/MS method; assay type: ADME, organism-based; settings: in vivo, read-out: Vd(app); in short: as §3
Mus musculus [18] = test: Toxicity in human A431 cells xenografted BALB/c mouse assessed as body weight loss at 5 and 10 mg/kg po, qd for 18 days; assay type: organism-based, A-431; settings: in vivo, 432 h; in short: as §2
[19] = AUC (0 to 24 hrs) in Sprague-Dawley rat at 1 mg/kg, iv by LC/MS/MS method; assay type: ADME, organism-based; design: time < 24 hr, dose 1 mg/kg, route intravenous; settings: in vivo; in short: as §3
Mus musculus [20] = test: Toxicity in NCI-H1975 xenografted BALB/c mouse assessed as induction of eye disease at 8 mg/kg po, qd for 21 days; assay type: organism-based; settings: in vivo, 504 h; in short: as §2
Mus musculus [21] = test: Toxicity in NCI-H1975 xenografted BALB/c mouse assessed as induction of lethargy at 8 mg/kg po, qd for 21 days; assay type: organism-based; settings: in vivo, 504 h; in short: as §2
NCI-H1975 [22] = test: Antitumor activity against human NCI-H1975 cells xenografted in BALB/c mouse assessed as tumor growth inhibition at 8 mg/kg po, qd for 21 days; assay type: functional, organism-based; in short: as §1
Mus musculus [23] = test: Toxicity in NCI-H1975 xenografted BALB/c mouse assessed as induction of exfoliative skin disorder at 8 mg/kg po, qd for 21 days; assay type: organism-based; settings: in vivo, 504 h; in short: as §2
[24] = Toxicity in NCI-H1975 xenografted BALB/c mouse assessed as induction of mouse mortality at 8 mg/kg po, qd for 9 days; assay type: organism-based; settings: in vivo
In short: (§4)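 Athymic mice received 2 × 10⁶ NCI-H1975 cells subcutaneously in the right flank. When tumours reached 100–300 mm³, mice were randomised into control and treatment groups (n = 6 per group), and controls got vehicle alone. Health was checked daily, and body weight and tumour size were measured on set days during treatment.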

Mus musculus [25] = test: Toxicity in NCI-H1975 xenografted BALB/c mouse assessed as induction of weakness at 8 mg/kg po, qd for 21 days; assay type: organism-based; settings: in vivo, 504 h; in short: as §2
Mus musculus [26] = test: Toxicity in NCI-H1975 xenografted BALB/c mouse assessed as body weight loss at 8 mg/kg po, qd for 21 days; assay type: organism-based; settings: in vivo, 504 h; in short: as §2
Mus musculus [27] = test: Toxicity in NCI-H1975 xenografted BALB/c mouse assessed as skin toxicity at 10 mg/kg po, qd for 21 days; assay type: organism-based; settings: in vivo, 504 h; in short: as §2
NCI-H1975 [28] = test: Antitumor activity against human NCI-H1975 cells xenografted in BALB/c mouse assessed as tumor growth inhibition at 10 mg/kg po, qd for 21 days; assay type: functional, organism-based; in short: as §1
Mus musculus [29] = test: Toxicity in NCI-H1975 xenografted BALB/c mouse assessed as body weight change at 10 mg/kg po, qd for 21 days; assay type: organism-based; settings: in vivo, 504 h; in short: as §2
[30] = Toxicity in NCI-H1975 xenografted BALB/c mouse assessed as induction of mouse mortality at 4 mg/kg po, qd for 9 days; assay type: organism-based; settings: in vivo; in short: as §4
NCI-H1975 [31] = test: Antitumor activity against human NCI-H1975 cells xenografted in BALB/c mouse assessed as tumor growth inhibition at 4 mg/kg po, qd for 21 days; assay type: functional, organism-based; in short: as §1
Mus musculus [32] = test: Toxicity in NCI-H1975 xenografted BALB/c mouse assessed as induction of exfoliative skin disorder at 4 mg/kg po, qd for 21 days; assay type: organism-based; settings: in vivo, 504 h; in short: as §2
Mus musculus [33] = test: Toxicity in NCI-H1975 xenografted BALB/c mouse assessed as induction of lethargy at 4 mg/kg po, qd for 21 days; assay type: organism-based; settings: in vivo, 504 h; in short: as §2
Mus musculus [34] = test: Toxicity in NCI-H1975 xenografted BALB/c mouse assessed as induction of weakness at 4 mg/kg po, qd for 21 days; assay type: organism-based; settings: in vivo, 504 h; in short: as §2
Mus musculus [35] = test: Toxicity in NCI-H1975 xenografted BALB/c mouse assessed as body weight loss at 4 mg/kg po, qd for 21 days; assay type: organism-based; settings: in vivo, 504 h; in short: as §2
Mus musculus [36] = test: Toxicity in NCI-H1975 xenografted BALB/c mouse assessed as induction of eye disease at 4 mg/kg po, qd for 21 days; assay type: organism-based; settings: in vivo, 504 h; in short: as §2
Mus musculus [37] = test: Toxicity in human NCI-H1975 cells xenografted BALB/c mouse assessed as mouse mortality at 30 mg/kg po, qd for 21 days measured on day 10 relative to control; assay type: organism-based; settings: in vivo, 504 h; in short: as §4
Mus musculus [38] = test: Toxicity in human NCI-H1975 cells xenografted BALB/c mouse assessed as body weight changes at 20 mg/kg po, qd for 21 days relative to control; assay type: organism-based; settings: in vivo, 504 h; in short: as §2

IC50 [2]: 5.6 nM
bioavailability [4]: 37.9%
half-life [5]: 2.3 h
GI50 (NCI-H1975 [7]): 16.1 nM
AUC(0-inf) [10]: 480 ng·h/mL
clearance [12]: 50 mL/min/kg
MRT [16]: 1.7 h
Vd [17]: 2.2 L/kg
AUC(0-t) at 24 h [19]: 471 ng·h/mL
Compound: C#Cc1cccc(Nc2ncnc3cc(O[C@H]4CCOC4)c(NC(=O)/C=C/CNC4CC4)cc23)c1
TGI (HCC827): Active
Activity (Mus musculus [1]): Non-toxic
Activity (Mus musculus [3]): Non-toxic
TGI (NCI-H1975 [6]): Active
Activity (Mus musculus [8]): Non-toxic
Activity (Mus musculus [9]): Non-toxic
Activity (Mus musculus [11]): Non-toxic
Activity (Mus musculus [13]): Non-toxic
TGI (A-431 [14]): inactive
TGI (A-431 [15]): Active
Activity (Mus musculus [18]): Non-toxic

Compound: COc1cc2ncnc(Nc3ccc(F)c(Cl)c3)c2cc1NC(=O)/C=C/CNC1CC1
Activity (Mus musculus [20]): Toxic
Activity (Mus musculus [21]): Toxic
IC50 [2]: 2.1 nM
TGI (NCI-H1975 [22]): Active
Activity (Mus musculus [23]): Toxic
mortality at 216 h [24]: > 50%
GI50 (NCI-H1975 [7]): 11.2 nM
Activity (Mus musculus [25]): Toxic
Activity (Mus musculus [26]): Toxic

IC50 [2]: 7.9 nM
GI50 (NCI-H1975 [7]): 18.9 nM
Compound: C#Cc1cccc(Nc2ncnc3cc(OC)c(NC(=O)/C=C/CNC4CC4)cc23)c1
Activity (Mus musculus [27]): Toxic
TGI (NCI-H1975 [28]): Active
Activity (Mus musculus [29]): Non-toxic

Compound: CCOc1cc2ncnc(Nc3ccc(F)c(Cl)c3)c2cc1NC(=O)/C=C/CNC1CC1
mortality at 216 h [30]: > 50%
TGI (NCI-H1975 [31]): Active
IC50 [2]: 0.9 nM
Activity (Mus musculus [32]): Toxic
GI50 (NCI-H1975 [7]): 11.6 nM
Activity (Mus musculus [33]): Toxic
Activity (Mus musculus [34]): Toxic
Activity (Mus musculus [35]): Toxic
Activity (Mus musculus [36]): Toxic

Compound: CN(C)C/C=C/C(=O)Nc1cc2c(Nc3ccc(F)c(Cl)c3)ncnc2cc1O[C@H]1CCOC1.O=C(O)/C=C\C(=O)O.O=C(O)/C=C\C(=O)O [AFATINIB DIMALEATE]
Activity (Mus musculus [37]): Toxic
Activity (Mus musculus [38]): Non-toxic
inhibition in vivo at 20 mg/kg (NCI-H1975 [6]; 504 h, read-out: TGI): < 50%
